Values after ≈ are worked out from the molar mass of the structure shown.
Key:
Type in all cases: functional
Candida albicans [1] = assay: Antifungal activity against Candida albicans SC5314 after 24 hrs by serial dilution method; settings: SC5314, 24 h
Summary of the method: (§1)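 MIC by broth serial dilution per NCCLS/CLSI (M27-A3 yeasts, M38-A2 filamentous) in 96-well plates; ATCC strains plus clinical isolates; C. parapsilosis 22019 run as quality-control strain in every assay. Compounds dissolved in DMSO, serially diluted in growth medium; incubation 35 °C; MIC read at 24 h (Candida), 48 h (A. fumigatus), 72 h (C. neoformans).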

Candida albicans [2] = assay: Antifungal activity against Candida albicans Y0109 after 24 hrs by serial dilution method; settings: Y0109, 24 h; summary of the method: as §1
Candida parapsilosis = assay: Antifungal activity against Candida parapsilosis 22019 after 24 hrs by serial dilution method; settings: Lodderomyces parapsilosis, 22019, 24 h; summary of the method: as §1
Cryptococcus neoformans = assay: Antifungal activity against Cryptococcus neoformans 32609 after 72 hrs by serial dilution method; settings: Cryptococcus neoformans, 32609, 72 h; summary of the method: as §1
Nakaseomyces glabratus = assay: Antifungal activity against Candida glabrata 537 after 24 hrs by serial dilution method; settings: Nakaseomyces glabratus, 537, 24 h; summary of the method: as §1
Aspergillus fumigatus = assay: Antifungal activity against Aspergillus fumigatus 7544 after 48 hrs by serial dilution method; settings: Aspergillus fumigatus, 7544, 48 h; summary of the method: as §1

| Structure (SMILES) | MIC (Candida albicans [1]) [µg/mL] | MIC (Candida albicans [2]) [µg/mL] | MIC (Candida parapsilosis) [µg/mL] | MIC (Cryptococcus neoformans) [µg/mL] | MIC (Nakaseomyces glabratus) [µg/mL] | MIC (Aspergillus fumigatus) [µg/mL] |
| --- | --- | --- | --- | --- | --- | --- |
| C[C@@H](N1Cc2sc(-c3cncc(F)c3)cc2C1=O)[C@](O)(Cn1cncn1)c1ccc(F)cc1F | 0.0078 (≈ 0.0161 µM) | 0.0156 (≈ 0.0321 µM) | 0.0156 (≈ 0.0321 µM) | 0.0078 (≈ 0.0161 µM) | 0.0625 (≈ 0.129 µM) | > 64 |
| C[C@@H](N1Cc2cc(-c3cncnc3)sc2C1=O)[C@](O)(Cn1cncn1)c1ccc(F)cc1F | 0.0312 (≈ 0.0667 µM) | 0.0156 (≈ 0.0333 µM) | 0.0625 (≈ 0.133 µM) | 0.0312 (≈ 0.0667 µM) | 0.125 (≈ 0.267 µM) | 4 (≈ 8.54 µM) |
| C[C@@H](N1Cc2cc(-c3ccc(C#N)nc3)sc2C1=O)[C@](O)(Cn1cncn1)c1ccc(F)cc1F | 0.125 (≈ 0.254 µM) | 0.0312 (≈ 0.0635 µM) | 0.125 (≈ 0.254 µM) | 0.125 (≈ 0.254 µM) | 0.5 (≈ 1.02 µM) | 8 (≈ 16.2 µM) |
| C[C@@H](N1Cc2sc(Br)cc2C1=O)[C@](O)(Cn1cncn1)c1ccc(F)cc1F | 0.0312 (≈ 0.0666 µM) | 0.0625 (≈ 0.133 µM) | 0.0625 (≈ 0.133 µM) | 0.125 (≈ 0.266 µM) | 0.125 (≈ 0.266 µM) | 32 (≈ 68.2 µM) |
| C[C@@H](N1Cc2cc(-c3cccc(Cl)c3)sc2C1=O)[C@](O)(Cn1cncn1)c1ccc(F)cc1F | 0.0156 (≈ 0.0311 µM) | 0.0625 (≈ 0.125 µM) | 0.0625 (≈ 0.125 µM) | 0.125 (≈ 0.25 µM) | 0.125 (≈ 0.25 µM) | 8 (≈ 16 µM) |
| C[C@@H](N1Cc2sc(-c3cncnc3)cc2C1=O)[C@](O)(Cn1cncn1)c1ccc(F)cc1F | 0.0156 (≈ 0.0333 µM) | 0.0156 (≈ 0.0333 µM) | 0.0156 (≈ 0.0333 µM) | 0.0078 (≈ 0.0166 µM) | 0.0156 (≈ 0.0333 µM) | 32 (≈ 68.3 µM) |
| COc1ncc(-c2cc3c(s2)CN([C@H](C)[C@](O)(Cn2cncn2)c2ccc(F)cc2F)C3=O)cn1 | 0.0156 (≈ 0.0313 µM) | 0.0156 (≈ 0.0313 µM) | 0.0156 (≈ 0.0313 µM) | 0.0156 (≈ 0.0313 µM) | 0.0156 (≈ 0.0313 µM) | 16 (≈ 32.1 µM) |
| C[C@@H](N1Cc2sc(-c3cccnc3)cc2C1=O)[C@](O)(Cn1cncn1)c1ccc(F)cc1F | 0.0156 (≈ 0.0334 µM) | 0.0156 (≈ 0.0334 µM) | 0.0156 (≈ 0.0334 µM) | 0.0156 (≈ 0.0334 µM) | 0.0156 (≈ 0.0334 µM) | 16 (≈ 34.2 µM) |
| C[C@@H](N1Cc2cc(-c3ccccc3)sc2C1=O)[C@](O)(Cn1cncn1)c1ccc(F)cc1F | 0.0156 (≈ 0.0334 µM) | 0.0312 (≈ 0.067 µM) | 0.0625 (≈ 0.134 µM) | 0.0625 (≈ 0.134 µM) | 0.125 (≈ 0.268 µM) | 8 (≈ 17.1 µM) |
| C[C@@H](N1CCn2nc(-c3ccc(C#N)nc3)nc2C1)[C@](O)(Cn1cncn1)c1ccc(F)cc1F | 0.0156 (≈ 0.0327 µM) | 0.0156 (≈ 0.0327 µM) | 0.0156 (≈ 0.0327 µM) | 0.0625 (≈ 0.131 µM) | 0.0156 (≈ 0.0327 µM) | 2 (≈ 4.19 µM) |
| C[C@@H](N1Cc2cc(-c3ccncc3)sc2C1=O)[C@](O)(Cn1cncn1)c1ccc(F)cc1F | 0.0156 (≈ 0.0334 µM) | 0.0312 (≈ 0.0668 µM) | 0.0312 (≈ 0.0668 µM) | 0.0156 (≈ 0.0334 µM) | 0.0625 (≈ 0.134 µM) | 1 (≈ 2.14 µM) |
| COc1ncc(-c2cc3c(s2)C(=O)N([C@H](C)[C@](O)(Cn2cncn2)c2ccc(F)cc2F)C3)cn1 | 0.0625 (≈ 0.125 µM) | 0.0625 (≈ 0.125 µM) | 0.0625 (≈ 0.125 µM) | 0.0625 (≈ 0.125 µM) | 0.25 (≈ 0.501 µM) | 4 (≈ 8.02 µM) |
| C[C@@H](N1Cc2cc(-c3ccc(C#N)cc3)sc2C1=O)[C@](O)(Cn1cncn1)c1ccc(F)cc1F | 0.0156 (≈ 0.0317 µM) | 0.0156 (≈ 0.0317 µM) | 0.0156 (≈ 0.0317 µM) | 0.0156 (≈ 0.0317 µM) | 0.125 (≈ 0.254 µM) | 4 (≈ 8.14 µM) |
| C[C@@H](N1Cc2cc(-c3cncc(F)c3)sc2C1=O)[C@](O)(Cn1cncn1)c1ccc(F)cc1F | 0.0312 (≈ 0.0644 µM) | 0.0312 (≈ 0.0644 µM) | 0.0312 (≈ 0.0644 µM) | 0.0312 (≈ 0.0644 µM) | 0.25 (≈ 0.515 µM) | 4 (≈ 8.24 µM) |
| C[C@@H](N1Cc2sc(-c3ccc(C#N)nc3)cc2C1=O)[C@](O)(Cn1cncn1)c1ccc(F)cc1F | 0.0156 (≈ 0.0317 µM) | 0.0156 (≈ 0.0317 µM) | 0.0156 (≈ 0.0317 µM) | 0.0156 (≈ 0.0317 µM) | 0.0625 (≈ 0.127 µM) | 32 (≈ 65 µM) |
| C[C@@H](N1Cc2cc(-c3ccc(F)cc3)sc2C1=O)[C@](O)(Cn1cncn1)c1ccc(F)cc1F | 0.0156 (≈ 0.0322 µM) | 0.0312 (≈ 0.0645 µM) | 0.0612 (≈ 0.126 µM) | 0.0625 (≈ 0.129 µM) | 0.125 (≈ 0.258 µM) | 4 (≈ 8.26 µM) |
| COc1ccc(-c2cc3c(s2)C(=O)N([C@H](C)[C@](O)(Cn2cncn2)c2ccc(F)cc2F)C3)cn1 | 0.0156 (≈ 0.0314 µM) | 0.0312 (≈ 0.0628 µM) | 0.0312 (≈ 0.0628 µM) | 0.0312 (≈ 0.0628 µM) | 0.125 (≈ 0.251 µM) | 8 (≈ 16.1 µM) |
| COc1ccc(-c2cc3c(s2)CN([C@H](C)[C@](O)(Cn2cncn2)c2ccc(F)cc2F)C3=O)cn1 | 0.0156 (≈ 0.0314 µM) | 0.0156 (≈ 0.0314 µM) | 0.0156 (≈ 0.0314 µM) | 0.0156 (≈ 0.0314 µM) | 0.0156 (≈ 0.0314 µM) | 64 (≈ 129 µM) |
